# Tests used:
# B16 = experiment: Tested in vitro for cytotoxicity against B16 murine melanoma cells; format: functional, Mus musculus
# Summary of the method: (§1)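 Clonogenic assay. Cells were suspended in unsupplemented medium at 2-30 000 cells/mL and exposed 2 h at 37 °C, 5% CO2 to 1-400 µM drug (final), with the top dose chosen to give >99% kill. Drug stocks were made in medium or ethanol. After washing, cells were plated at 2-3 dilutions. Colonies of ≥50 cells were stained with crystal violet at 8 days (B16) or 14 days (MCF-7). LC99 was taken by linear regression of log surviving fraction vs concentration.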
# MCF7-CP = experiment: Tested in vitro for cytotoxicity against MCF-7/CP 4-hydroperoxycyclophosphamide-resistant human breast cancer cells; format: functional; summary of the method: as §1
# MCF7 = experiment: Tested in vitro for cytotoxicity against MCF-7/WT wild-type human breast cancer cells; format: functional; summary of the method: as §1
# HT-29 [1] = experiment: Tested in vitro for cytotoxicity against HT-29 human colon carcinoma cells under hypoxic condition; format: functional
# Summary of the method: (§2)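 HT-29 colon cells were grown in α-MEM with 10% FBS and given a 4-h drug exposure under aerobic or hypoxic conditions in a clonogenic assay run in duplicate. The top dose was chosen to give >99% kill. LC99 (1% colony survival versus untreated controls) was taken by linear regression of log surviving fraction vs drug concentration.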
# HT-29 [2] = experiment: Tested in vitro for cytotoxicity against HT-29 human colon carcinoma cells under aerobic condition; format: functional; summary of the method: as §2
# [3] = Ratio of lethal conc. under aerobic to hypoxic condition in HT-29 cells; format: functional
# Summary of the method: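 HT-29 hypoxic selectivity. Aerobic and hypoxic LC99 values (concentration cutting clonogenic survival by 2 log units) come from the log-linear portion of each survival curve after 4-h drug treatment, assayed in duplicate. The ratio is aerobic LC99 over hypoxic LC99.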
structure (smiles),measurement,setting,value
O=P(OCc1cccs1)(N(CCCl)CCCl)N(CCCl)CCCl,LC99,B16,120 µM
same,LC99,MCF7-CP,205 µM
same,LC99,MCF7,211 µM
Cn1c(COP(=O)(N(CCBr)CCBr)N(CCBr)CCBr)ccc1[N+](=O)[O-],LC99,B16,14 µM
same,LC99,MCF7-CP,51 µM
same,LC99,MCF7,57 µM
O=P(OCc1ccco1)(N(CCCl)CCCl)N(CCCl)CCCl,LC99,B16,53 µM
same,LC99,MCF7-CP,230 µM
same,LC99,MCF7,300 µM
CN(C)c1cc(COP(N)(=O)N(CCBr)CCBr)sc1[N+](=O)[O-] (stereo not drawn),LC99,HT-29 [1],8.9 µM
same,LC99,B16,52 µM
same,LC99,MCF7-CP,110 µM
same,LC99,HT-29 [2],180 µM
same,Ratio,[3],20
same,LC99,MCF7,88 µM
O=[N+]([O-])c1ccc(COP(=O)(N(CCCl)CCCl)N(CCCl)CCCl)o1,LC99,HT-29 [1],3.4 µM
same,LC99,B16,9.3 µM
same,LC99,MCF7-CP,22 µM
same,LC99,HT-29 [2],12 µM
same,Ratio,[3],3.5
same,LC99,MCF7,20 µM
O=[N+]([O-])c1ccc(COP(=O)(N(CCBr)CCBr)N(CCBr)CCBr)o1,LC99,B16,1.7 µM
same,LC99,MCF7-CP,2.3 µM
same,LC99,MCF7,1.9 µM
O=[N+]([O-])c1ccc(COP(=O)(N(CCBr)CCBr)N(CCBr)CCBr)s1,LC99,B16,1.1 µM
same,LC99,MCF7-CP,1.9 µM
same,LC99,MCF7,2.4 µM
O=P1(N(CCCl)CCCl)NC(OO)CCO1 (stereo not drawn) [PERFOSFAMIDE],LC99,B16,11 µM
same,LC99,MCF7-CP,145 µM
same,LC99,MCF7,14 µM
Cn1c(COP(=O)(N(CCCl)CCCl)N(CCCl)CCCl)ccc1[N+](=O)[O-],LC99,B16,70 µM
same,LC99,MCF7-CP,245 µM
same,LC99,MCF7,205 µM
NC(=O)c1cc(COP(N)(=O)N(CCBr)CCBr)sc1[N+](=O)[O-] (stereo not drawn),LC99,HT-29 [1],0.33 µM
same,LC99,B16,1.4 µM
same,LC99,MCF7-CP,1.5 µM
same,LC99,HT-29 [2],0.73 µM
same,Ratio,[3],2.2
same,LC99,MCF7,1.6 µM
O=[N+]([O-])c1ccc(COP(=O)(N(CCCl)CCCl)N(CCCl)CCCl)s1,LC99,HT-29 [1],6.2 µM
same,LC99,B16,5.1 µM
same,LC99,MCF7-CP,6.5 µM
same,LC99,HT-29 [2],10.8 µM
same,Ratio,[3],1.7
same,LC99,MCF7,7.9 µM
Cn1c([N+](=O)[O-])cnc1COP(=O)(N(CCCl)CCCl)N(CCCl)CCCl,LC99,HT-29 [1],28 µM
same,LC99,B16,150 µM
same,LC99,MCF7-CP,>600 µM
same,LC99,HT-29 [2],>600 µM
same,Ratio,[3],>20
same,LC99,MCF7,>600 µM
N#Cc1cc(COP(N)(=O)N(CCBr)CCBr)sc1[N+](=O)[O-] (stereo not drawn),LC99,HT-29 [1],0.22 µM
same,LC99,B16,0.45 µM
same,LC99,MCF7-CP,0.24 µM
same,LC99,HT-29 [2],0.62 µM
same,Ratio,[3],2.8
same,LC99,MCF7,0.11 µM
NP(=O)(OCc1cc(Br)c([N+](=O)[O-])s1)N(CCBr)CCBr (stereo not drawn),LC99,HT-29 [1],0.25 µM
same,LC99,B16,0.44 µM
same,LC99,MCF7-CP,1.3 µM
same,LC99,HT-29 [2],0.91 µM
same,Ratio,[3],3.6
same,LC99,MCF7,0.62 µM

# Source: ChEMBL document CHEMBL1133734, “Synthesis and evaluation of nitroheterocyclic phosphoramidates as hypoxia-selective alkylating agents” (2000)
